Structures can show the parent of a compound that is named as a salt. The source made the active and inactive calls. No cut-off for these calls is given here.
Key:
MDA-MB-231 = experiment: Cytotoxicity against human MDA-MB-231 cells assessed as reduction in cell viability incubated for 72 hrs by MTT assay; assay type: functional, cell-based; conditions: MDA-MB-231, 72 h
How it was run: (§1)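 Cancer lines (MDA-MB-231, HT-1080, PC-3) were grown in DMEM with 10% FBS and penicillin/streptomycin at 37 °C in 5% CO₂. About 5000 cells/well adhered overnight, then serial compound dilutions were added for 72 h, with matching DMSO dilutions (0.5–0.0008% v/v) as controls. MTT (1 mg/ml final, serum-free phenol-red-free DMEM) ran 4 h, was solubilised in 2-propanol, and OD read at 550 nm (ref 690). IC50 is the concentration halving OD versus untreated, mean of three independent experiments.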

HT-1080 [1] = experiment: Cytotoxicity against human HT-1080 cells assessed as reduction in cell viability incubated for 72 hrs by MTT assay; assay type: functional, cell-based; conditions: HT-1080, 72 h; how it was run: as §1
PC-3 = experiment: Cytotoxicity against human PC-3 cells assessed as reduction in cell viability incubated for 72 hrs by MTT assay; assay type: functional, cell-based; conditions: PC-3, 72 h; how it was run: as §1
AG1523 = experiment: Cytotoxicity against human AG01523 cells assessed as reduction in cell viability incubated for 72 hrs by MTT assay; assay type: cell-based; conditions: AG1523, 72 h
HT-1080 [2] = experiment: Induction of cell cycle arrest in human HT1080 cells assessed as accumulation at G0/G1 phase at 2 uM incubated for 24 hrs by RNase/PI staining based flow cytometric analysis (reference value: 32.86 %); assay type: functional
HT-1080 [3] = experiment: Induction of cell cycle arrest in human HT1080 cells assessed as accumulation at S phase at 2 uM incubated for 24 hrs by RNase/PI staining based flow cytometric analysis (reference value: 19.59 %); assay type: functional
HT-1080 [4] = experiment: Induction of cell cycle arrest in human HT1080 cells assessed as accumulation at G2/M phase at 2 uM incubated for 24 hrs by RNase/PI staining based flow cytometric analysis (reference value: 47.55 %); assay type: functional
HT-1080 [5] = experiment: Induction of cell cycle arrest in human HT1080 cells assessed as accumulation at sub-diploid phase at 2 uM incubated for 24 hrs by RNase/PI staining based flow cytometric analysis (reference value: 5.36 %); assay type: functional
HT-1080 [6] = experiment: Inhibition of ERK phosphorylation in human HT-1080 cells at 20 uM after 15 mins by Western blotting analysis
[7] = molecular target: RAC-alpha serine/threonine-protein kinase (Homo sapiens) (UniProt P31749); experiment: Inhibition of AKT phosphorylation at Ser473 residue in human HT-1080 cells at 20 uM after 15 mins by Western blotting analysis
HT-1080 [8] = experiment: Induction of apoptosis in human HT-1080 cells assessed as increase in PARP cleavage at 2 uM after 24 hrs by Western blotting analysis
[9] = molecular target: MAP kinase p38 (Homo sapiens) (UniProt O15264+Q15759+Q16539+P53778); experiment: Induction of p38 MAPK phosphorylation in human HT-1080 cells at 20 uM after 15 mins by Western blotting analysis

RAC-alpha serine/threonine-protein kinase (Homo sapiens), sequence (P31749 whole entry): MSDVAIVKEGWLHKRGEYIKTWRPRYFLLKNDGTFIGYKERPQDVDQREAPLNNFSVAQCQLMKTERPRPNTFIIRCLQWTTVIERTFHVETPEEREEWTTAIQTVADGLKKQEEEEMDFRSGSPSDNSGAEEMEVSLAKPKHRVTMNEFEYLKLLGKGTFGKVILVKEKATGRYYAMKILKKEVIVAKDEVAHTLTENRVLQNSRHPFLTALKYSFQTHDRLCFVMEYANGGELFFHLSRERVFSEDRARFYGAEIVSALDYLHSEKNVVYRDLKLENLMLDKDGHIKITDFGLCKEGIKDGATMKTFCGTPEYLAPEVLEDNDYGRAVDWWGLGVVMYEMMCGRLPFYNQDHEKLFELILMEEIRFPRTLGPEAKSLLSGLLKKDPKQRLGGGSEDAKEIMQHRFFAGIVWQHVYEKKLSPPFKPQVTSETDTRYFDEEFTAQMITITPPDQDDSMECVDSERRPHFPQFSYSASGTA

SMILES | IC50 (MDA-MB-231) [µM] | IC50 (HT-1080 [1]) [µM] | IC50 (PC-3) [µM] | other results
N=C(Nc1cccc(C(F)(F)F)c1)c1cc2c(-c3ccccc3)n[nH]c2c(NC2CCCCC2)n1 | 24.6 | 21.2 | 25 | –
COc1ccc(Cn2nc(-c3ccccc3)c3cc(C(=N)Nc4ccccc4)nc(Nc4cc(OC)c(OC)c(OC)c4)c32)cc1 | 42.1 | 11.1 | > 50 | –
Cn1cc2cc(C(=N)Nc3ccccc3)ncc2n1 | > 50 | – | – | –
CN1CCN(c2ccc(NC(=N)c3cc4cnn(C)c4cn3)cc2)CC1 | 30.2 | 24 | 32.3 | –
COc1ccc(Cn2nc(-c3ccccc3)c3cc(C(=N)Nc4cccc(C(F)(F)F)c4)nc(NC4CCCCC4)c32)cc1 | > 50 | – | – | –
COc1ccc(Cn2ncc3cc(C(=N)Nc4ccccc4)ncc32)cc1 | 34.7 | 25.7 | 36 | –
N=C(Nc1ccccc1)c1cc2cn[nH]c2cn1 | > 50 | – | – | –
COc1cc(Nc2nc(C(=N)Nc3ccc(N4CCN(C)CC4)cc3)cc3c(-c4ccccc4)n[nH]c23)cc(OC)c1OC | 4.6 | 3.4 | 4.3 | –
CN1CCN(c2ccc(NC(=N)c3cc4c(-c5ccccc5)nn(C)c4cn3)cc2)CC1 | 4.9 | 1.4 | 5.9 | IC50 (AG1523): 10.4 µM
COc1ccc(Cn2nc(-c3ccccc3)c3cc(C(=N)Nc4ccc(N5CCN(C)CC5)cc4)nc(N4CCOCC4)c32)cc1 | 1.13 | 0.7 | 4.58 | IC50 (AG1523): 2.19 µM; Percentage of cells in G0/G1 phase (HT-1080 [2]): 34.31%; Activity (HT-1080 [3]): 34.21%; Activity (HT-1080 [4]): 31.48%; Percent of cells in sub-diploid (sub-G1) phase (HT-1080 [5]): 21.09%; inhibition (HT-1080 [6]): Active; inhibition ([7]; time 15.0 mins): 100%; Activity (HT-1080 [8]): Active
Cn1nc(-c2ccccc2)c2cc(C(=N)Nc3ccccc3)ncc21 | 11.1 | 17.4 | 17.3 | –
COc1ccc(Cn2cc3cc(C(=N)Nc4ccccc4)ncc3n2)cc1 | 1.52 | 1.13 | 2.04 | IC50 (AG1523): 32.4 µM; Percentage of cells in G0/G1 phase (HT-1080 [2]): 56.57%; Activity (HT-1080 [3]): 7.35%; Activity (HT-1080 [4]): 36.07%; Percent of cells in sub-diploid (sub-G1) phase (HT-1080 [5]): 24.06%; inhibition (HT-1080 [6]): inactive; Activity (HT-1080 [8]): Active
COc1ccc(Cn2nc(-c3ccccc3)c3cc(C(=N)Nc4cccc(C(F)(F)F)c4)ncc32)cc1 | > 50 | 46.7 | > 50 | –
COc1cc(Nc2nc(C(=N)Nc3cccc(C(F)(F)F)c3)cc3c(-c4ccccc4)n[nH]c23)cc(OC)c1OC | 7.6 | 6.7 | 13.9 | –
COc1ccc(Cn2nc(-c3ccccc3)c3cc(C(=N)Nc4ccccc4)nc(N4CCOCC4)c32)cc1 | 21.2 | 6.2 | 16.4 | –
Cn1cc2cc(C(=N)Nc3cccc(C(F)(F)F)c3)ncc2n1 | > 50 | – | – | –
COc1ccc(Cn2nc(-c3ccccc3)c3cc(C(=N)Nc4cccc(C(F)(F)F)c4)nc(Nc4cc(OC)c(OC)c(OC)c4)c32)cc1 | > 50 | – | – | –
CN1CCN(c2ccc(NC(=N)c3cc4c(-c5ccccc5)n[nH]c4c(NC4CCCCC4)n3)cc2)CC1 | 1.5 | 0.65 | 4.63 | IC50 (AG1523): 12.3 µM; Percentage of cells in G0/G1 phase (HT-1080 [2]): 43.78%; Activity (HT-1080 [3]): 14.37%; Activity (HT-1080 [4]): 41.85%; Percent of cells in sub-diploid (sub-G1) phase (HT-1080 [5]): 13.49%; inhibition (HT-1080 [6]): Active; Activity [9]: Active; inhibition ([7]; time 15.0 mins): 100%; Activity (HT-1080 [8]): Active
COc1ccc(Cn2nc(-c3ccccc3)c3cc(C(=N)Nc4ccc(N5CCN(C)CC5)cc4)ncc32)cc1 | 1.76 | 1.09 | 3.99 | IC50 (AG1523): 10.2 µM; Percentage of cells in G0/G1 phase (HT-1080 [2]): 46.75%; Activity (HT-1080 [3]): 17.27%; Activity (HT-1080 [4]): 35.98%; Percent of cells in sub-diploid (sub-G1) phase (HT-1080 [5]): 17.77%; inhibition (HT-1080 [6]): Active; inhibition ([7]; time 15.0 mins): 100%; Activity (HT-1080 [8]): Active
CN1CCN(c2ccc(NC(=N)c3cc4c(-c5ccccc5)n[nH]c4cn3)cc2)CC1 | 15.9 | 11.4 | 17.1 | –
COc1ccc(Cn2nc(-c3ccccc3)c3cc(C(=N)Nc4ccccc4)ncc32)cc1 | 5.4 | 4.7 | 6.3 | –

SMILES | IC50 (MDA-MB-231) [µM] | IC50 (HT-1080 [1]) [µM] | IC50 (PC-3) [µM] | other results
N=C(Nc1cccc(C(F)(F)F)c1)c1cc2cn[nH]c2cn1 | > 50 | 36.5 | > 50 | –
COc1cccc2c1C(=O)c1c(O)c3c(c(O)c1C2=O)C[C@@](O)(C(=O)CO)C[C@@H]3O[C@H]1C[C@H](N)[C@H](O)[C@H](C)O1 [DOXORUBICIN HYDROCHLORIDE] | 0.19 | 0.008 | 0.38 | IC50 (AG1523): 0.4 µM
COc1ccc(Cn2ncc3cc(C(=N)Nc4cccc(C(F)(F)F)c4)ncc32)cc1 | 29.8 | 24.9 | 27.6 | –
COc1ccc(Cn2cc3cc(C(=N)Nc4cccc(C(F)(F)F)c4)ncc3n2)cc1 | 15.5 | 13 | 12.8 | –
COc1cc(Nc2nc(C(=N)Nc3ccccc3)cc3c(-c4ccccc4)n[nH]c23)cc(OC)c1OC | 4.5 | 3.9 | 5.8 | –
COc1ccc(Cn2nc(-c3ccccc3)c3cc(C(=N)Nc4cccc(C(F)(F)F)c4)nc(N4CCOCC4)c32)cc1 | > 50 | – | – | –
Cn1nc(-c2ccccc2)c2cc(C(=N)Nc3cccc(C(F)(F)F)c3)ncc21 | 21.4 | 17.8 | 20.9 | –
COc1ccc(Cn2nc(-c3ccccc3)c3cc(C(=N)Nc4ccc(N5CCN(C)CC5)cc4)nc(NC4CCCCC4)c32)cc1 | 1.29 | 0.64 | 3.54 | IC50 (AG1523): 3.33 µM; Percentage of cells in G0/G1 phase (HT-1080 [2]): 38.53%; Activity (HT-1080 [3]): 12.9%; Activity (HT-1080 [4]): 48.57%; Percent of cells in sub-diploid (sub-G1) phase (HT-1080 [5]): 14.34%; inhibition (HT-1080 [6]): Active; Activity (HT-1080 [8]): Active
COc1ccc(Cn2ncc3cc(C(=N)Nc4ccc(N5CCN(C)CC5)cc4)ncc32)cc1 | 5.7 | 5.3 | 6.1 | –
COc1ccc(Cn2nc(-c3ccccc3)c3cc(C(=N)Nc4ccccc4)nc(NC4CCCCC4)c32)cc1 | 3.4 | 3.4 | 1.1 | IC50 (AG1523): 26.8 µM; inhibition ([7]; time 15.0 min): inactive
N=C(Nc1cccc(C(F)(F)F)c1)c1cc2c(-c3ccccc3)n[nH]c2c(N2CCOCC2)n1 | 13.3 | 6.8 | 17.3 | –
Cn1ncc2cc(C(=N)Nc3ccccc3)ncc21 | > 50 | – | – | –
N=C(Nc1cccc(C(F)(F)F)c1)c1cc2c(-c3ccccc3)n[nH]c2cn1 | 22.3 | 24.6 | 19.9 | –
CN1CCN(c2ccc(NC(=N)c3cc4cn[nH]c4cn3)cc2)CC1 | 47.5 | 31.3 | 45.4 | –
N=C(Nc1ccccc1)c1cc2c(-c3ccccc3)n[nH]c2c(N2CCOCC2)n1 | 6.8 | 4.8 | 6.8 | –
N=C(Nc1ccccc1)c1cc2c(-c3ccccc3)n[nH]c2c(NC2CCCCC2)n1 | 1.71 | 0.85 | 1.73 | IC50 (AG1523): 4.19 µM; Percentage of cells in G0/G1 phase (HT-1080 [2]): 40.23%; Activity (HT-1080 [3]): 16.48%; Activity (HT-1080 [4]): 43.29%; Percent of cells in sub-diploid (sub-G1) phase (HT-1080 [5]): 8.27%; Activity [9]: Active; Activity (HT-1080 [8]): Active
CN1CCN(c2ccc(NC(=N)c3cc4cn(C)nc4cn3)cc2)CC1 | 20.5 | 21 | 24.8 | –
CN1CCN(c2ccc(NC(=N)c3cc4c(-c5ccccc5)n[nH]c4c(N4CCOCC4)n3)cc2)CC1 | 3.9 | 5.6 | 8.3 | –
N=C(Nc1ccccc1)c1cc2c(-c3ccccc3)n[nH]c2cn1 | 11 | 22 | 23 | –
COc1ccc(Cn2cc3cc(C(=N)Nc4ccc(N5CCN(C)CC5)cc4)ncc3n2)cc1 | 8 | 3.2 | 9.9 | –
Cn1ncc2cc(C(=N)Nc3cccc(C(F)(F)F)c3)ncc21 | > 50 | 33.8 | > 50 | –

Reference: ChEMBL document CHEMBL4819061, “New bioactive 5-arylcarboximidamidopyrazolo[3,4-c]pyridines: Synthesis, cytotoxic activity, mechanistic investigation and structure-activity relationships” (Eur J Med Chem, 2021)
